Results on 2 compounds are retold here after ChEMBL document CHEMBL4373712, “Bioactivatable Pseudotripeptidization of Cyclic Dipeptides To Increase the Affinity toward Oligopeptide Transporter 1 for Enhanced Oral Absorption: An Application to Cyclo(l-Hyp-l-Ser) (JBP485)” (J Med Chem, 2019).

Each structure is given as a SMILES string.

Data set [1] can be described thus: Half life in pH 4.5 acetate buffer at 5 mM by HPLC analysis. The data set is classed as physicochemical. A digest of the protocol: (§1)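 Compound at 5 mM in 0.1 M HCl, pH 4.5 acetate buffer, pH 5.8/6.8/7.2 phosphate buffers, SGF (pH 1.2) and SIF (pH 6.8), prepared per Chinese Pharmacopoeia. Samples taken at 0-20 h and analyzed by HPLC-UV. k = 2.303×slope of log C versus time; t1/2 = 0.693/k.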

Data set [2] is described as follows: Half life in pH 7.2 phosphate buffer at 5 mM by HPLC analysis. Type of data set: physicochemical. A digest of the protocol:
as §1

Data set [3] in a line: Half life in Sprague-Dawley rat intestinal homogenates at 5 mM by HPLC analysis. The data set is classed as ADME, tissue-based, Intestine. A digest of the protocol: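 Jejunum and liver homogenates from male SD rats in pH 7.4 PBS, adjusted to 200 µg/mL protein, and rat plasma. Each incubated with compound at 5 mM at 37 °C.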
Data set [4] can be described thus: Half life in 0.1 M HCl at 5 mM by HPLC analysis. The data set is classed as physicochemical. A digest of the protocol: as §1
The target of data set [5] is T1, Solute carrier family 15 member 1 (Rattus norvegicus, UniProt P51574).
T1 sequence (P51574 whole entry): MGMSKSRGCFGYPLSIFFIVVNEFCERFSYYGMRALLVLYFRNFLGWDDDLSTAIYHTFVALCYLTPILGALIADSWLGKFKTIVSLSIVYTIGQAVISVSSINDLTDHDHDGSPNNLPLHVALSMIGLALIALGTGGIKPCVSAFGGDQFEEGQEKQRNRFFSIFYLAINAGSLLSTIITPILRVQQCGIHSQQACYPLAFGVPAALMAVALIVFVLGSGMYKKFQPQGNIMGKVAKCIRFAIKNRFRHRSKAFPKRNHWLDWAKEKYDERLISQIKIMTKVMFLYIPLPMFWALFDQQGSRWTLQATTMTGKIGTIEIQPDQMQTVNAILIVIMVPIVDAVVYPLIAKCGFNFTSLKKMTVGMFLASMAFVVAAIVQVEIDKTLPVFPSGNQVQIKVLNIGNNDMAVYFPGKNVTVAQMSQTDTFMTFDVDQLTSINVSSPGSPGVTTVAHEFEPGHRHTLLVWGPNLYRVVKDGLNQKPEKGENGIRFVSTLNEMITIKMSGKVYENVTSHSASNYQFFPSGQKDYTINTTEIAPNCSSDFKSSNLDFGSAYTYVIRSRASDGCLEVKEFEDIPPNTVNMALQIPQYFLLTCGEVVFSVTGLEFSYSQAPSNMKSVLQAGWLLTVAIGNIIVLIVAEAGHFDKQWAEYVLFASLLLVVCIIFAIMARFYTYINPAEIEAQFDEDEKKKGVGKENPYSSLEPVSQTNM
The experiment in a line: Substrate activity at PEPT1 in Sprague-Dawley rat jejunum assessed as effective permeability at 5 mM measured after 15 to 120 mins by HPLC analysis. The data set is classed as ADME, tissue-based. The note with it: 5000 µM. The gist of the method:
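In situ single-pass jejunal perfusion in fasted (12 h) male SD rats anaesthetised with urethane 1.5 g/kg i.p. About 10 cm of jejunum was perfused at 0.2 mL/min with pH 6.0 HEPES buffer containing 5 mM compound. Outflow was collected 15–120 min after steady state and assayed by HPLC. Peff was calculated from outlet/inlet concentration and volume ratios and segment radius and length.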

In a further data set the test system is Rattus norvegicus. Put plainly: Anti-hepatitis activity in ANIT-induced po dosed Sprague-Dawley rat model of cholestasis assessed as reduction in serum total bilirubin level administered 30 mins prior to ANIT challenge and subsequent dosing at 8, 22, 32, and 46 hrs post ANIT challenge and measured 48 hrs post ANIT challenge. The data set is classed as functional, organism-based. A digest of the protocol:
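Male SD rats, 6 weeks old, fasted 12 h, 6 per group. Cholestasis induced by ANIT 50 mg/kg ip in olive oil. Test agents were given in water; UDCA 100 mg/kg was given orally in CMC-Na. Dosing at 30 min before and 8, 22, 32 and 46 h after ANIT. Serum taken from the abdominal aorta under chloral hydrate anesthesia at 48 h; total bilirubin measured with an assay kit.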

For data set [6], the target named is T2, Solute carrier organic anion transporter family member 2B1 (Homo sapiens, UniProt O94956).
T2 sequence (O94956 whole entry): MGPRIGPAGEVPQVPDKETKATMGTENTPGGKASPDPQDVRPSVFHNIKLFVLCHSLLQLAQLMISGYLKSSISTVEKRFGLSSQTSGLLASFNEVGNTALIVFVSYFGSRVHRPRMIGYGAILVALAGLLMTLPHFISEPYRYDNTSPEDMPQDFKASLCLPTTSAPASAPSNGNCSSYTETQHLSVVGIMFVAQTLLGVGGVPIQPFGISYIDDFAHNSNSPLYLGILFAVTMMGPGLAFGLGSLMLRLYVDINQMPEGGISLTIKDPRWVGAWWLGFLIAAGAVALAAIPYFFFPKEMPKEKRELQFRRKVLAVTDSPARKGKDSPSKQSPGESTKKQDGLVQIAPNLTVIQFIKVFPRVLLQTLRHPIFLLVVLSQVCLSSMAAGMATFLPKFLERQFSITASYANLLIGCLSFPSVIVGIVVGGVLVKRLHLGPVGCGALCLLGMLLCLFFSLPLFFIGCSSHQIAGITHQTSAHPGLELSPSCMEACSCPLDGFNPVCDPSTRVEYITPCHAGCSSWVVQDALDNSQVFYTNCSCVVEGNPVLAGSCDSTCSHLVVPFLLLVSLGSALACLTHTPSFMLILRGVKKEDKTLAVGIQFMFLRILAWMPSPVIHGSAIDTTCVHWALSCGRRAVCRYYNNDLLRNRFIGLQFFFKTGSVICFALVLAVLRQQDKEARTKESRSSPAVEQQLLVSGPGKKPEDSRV
The experiment in a line: Substrate activity at OATPB in human Caco2 cells assessed as protein-mediated drug uptake at 0.5 mM measured after 10 mins in absence of OATPB substrate captopril by UPLC-MS/MS analysis. To be noted: caco-2, 10 min, 500 µM.

As a reminder, the half-life is the time in which the quantity being followed falls by half.

Consider `CC(C)[C@H](N)C(=O)OC[C@@H]1NC(=O)[C@@H]2C[C@@H](O)CN2C1=O`, for which the half-life at 5000 µM is greater than 20 h in data set [1], 5.5 h in data set [2], less than 0.16 h in data set [3] and greater than 20 h in data set [4]. In addition, in data set [5], the Peff entry was “Permeable”. Besides, the Activity result in the data set on Rattus norvegicus was “Dose-dependent effect”. The Drug uptake entry in data set [6] is reported as “Not Active”.
With `O=C1N[C@@H](CO)C(=O)N2C[C@H](O)C[C@@H]12`, the half-life at 5000 µM in data set [1], in data set [2], in data set [3] and in data set [4] was greater than 20 h each time. Besides, the Peff result in data set [5] is given as “Permeable”. For the same compound, the Activity entry with Rattus norvegicus is “Dose-dependent effect”. Besides, the Drug uptake result in data set [6] is listed as “Not Active”.
